Blank lines part the entries; values can stand above or below the molecule they belong to. Activity calls are given as the source filed them. No cut-off for these calls is given here.
Tests used:
[1] = target: T1, Muscarinic acetylcholine receptor M1 (Homo sapiens) (UniProt P11229); test: Allosteric modulator activity at human muscarinic M1 receptor expressed in CHO cells assessed as potentiation of acetylcholine-induced calcium mobilization by FLIPR assay; assay type: functional, cell-based
T1 sequence (whole entry): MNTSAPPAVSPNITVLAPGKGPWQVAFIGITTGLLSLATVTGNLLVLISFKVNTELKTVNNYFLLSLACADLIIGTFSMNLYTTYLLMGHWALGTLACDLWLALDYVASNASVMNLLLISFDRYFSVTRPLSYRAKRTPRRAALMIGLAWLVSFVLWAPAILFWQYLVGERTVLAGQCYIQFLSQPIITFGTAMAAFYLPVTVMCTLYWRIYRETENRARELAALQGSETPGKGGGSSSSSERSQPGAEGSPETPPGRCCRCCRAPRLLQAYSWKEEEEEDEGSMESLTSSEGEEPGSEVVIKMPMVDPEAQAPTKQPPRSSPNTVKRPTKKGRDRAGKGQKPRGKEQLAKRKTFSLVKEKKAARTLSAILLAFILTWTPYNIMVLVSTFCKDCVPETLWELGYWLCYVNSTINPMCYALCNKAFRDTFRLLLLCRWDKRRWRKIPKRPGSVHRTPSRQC

[2] = species: Homo sapiens; test: Protein binding in human plasma; conditions: read-out: PPB (converted)
[3] = Protein binding in rat plasma; assay type: ADME, cell-free; conditions: read-out: PPB (converted)
Method in brief: (§1)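 Binding in rat and human serum/plasma measured by equilibrium dialysis.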

[4] = Fraction unbound in rat plasma; assay type: ADME, cell-free; method in brief: as §1
[5] = Ratio of drug level in brain to plasma in Sprague-Dawley rat at 10 mg/kg, po; assay type: ADME, organism-based; parameters: dose 10 mg/kg, route oral
Method in brief: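 Sprague–Dawley rats dosed orally at 10 mg/kg in 0.5% methocel; brain to plasma level ratio; interanimal variability under 20%.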

[6] = Ratio of drug level in rat cerebrospinal fluid to unbound fraction in rat plasma; assay type: ADME, CSF/Plasma; conditions: in vivo
[7] = species: Homo sapiens; test: Protein binding in human plasma; conditions: read-out: PPB (converted); remark: listed apart in the source
[8] = species: Homo sapiens; test: Fraction unbound in human plasma
[9] = target: T1, Muscarinic acetylcholine receptor M1 (Homo sapiens); test: Allosteric modulator activity at human muscarinic M1 receptor expressed in CHO cells assessed as potentiation of acetylcholine-induced calcium mobilization at 1 uM by FLIPR assay; assay type: functional, cell-based
Method in brief: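 CHO cells expressing human M1; acetylcholine dose response run with fixed 1 µM potentiator (also 0.01–100 µM series), calcium mobilization by FLIPR; fold left-shift of acetylcholine curve recorded.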

[10] = target: T1, Muscarinic acetylcholine receptor M1 (Homo sapiens); test: Agonist activity at human muscarinic M1 receptor expressed in CHO cells assessed as potentiation of acetylcholine-induced calcium mobilization at >= 10 uM by FLIPR assay; assay type: functional, cell-based
[11] = Plasma concentration in ip dosed mouse after 24 hrs
[12] = tested on: Mus musculus; test: Reversal of cognitive deficits in contextual fear conditioning in mouse at 10 mg/kg, ip after 24 hrs in presence of Scopolamine; assay type: functional, organism-based; parameters: dose 10 mg/kg
Method in brief: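 Mouse contextual fear conditioning (episodic memory model); mice given scopolamine before exposure to novel environment; test agent 10 mg/kg ip; reversal compared with scopolamine-alone group; plasma levels sampled.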

[13] = tested on: Plasma; test: Fraction unbound in human plasma; assay type: ADME, cell-free; method in brief: as §1

SMILES: O=C(O)c1cn(Cc2ccc(-n3ccnc3)cc2)c2cccc(F)c2c1=O
Activity [1]: 110 nM
fraction unbound [2]: 0.162

SMILES: COc1ccc(Cn2cc(C(=O)O)c(=O)c3ccccc32)cc1
Activity [1]: 660 nM

SMILES: O=C(O)c1cn(Cc2ccc(-n3cccn3)cn2)c2c(F)cccc2c1=O
Activity [1]: 1400 nM

SMILES: O=C(O)c1cn(Cc2ccc(N3CCCC3=O)cc2)c2cccc(F)c2c1=O
Activity [1]: 2500 nM

SMILES: O=C(O)c1cn(Cc2ccc(-n3cccn3)cc2)c2c(F)ccc(F)c2c1=O
Activity [1]: 171 nM
Kp [5]: 0.03
Ratio [6]: 0.1
fold change (FC) [9]: 46
Activity [10]: Active
concentration at 24 h [11]: 9 µM
Activity [12]: Active
fraction unbound [2]: 0.043

SMILES: O=C(O)c1cn(Cc2ccc(-n3cccn3)cc2)c2c(F)cccc2c1=O
Activity [1]: 96 nM

SMILES: O=C(O)c1cn(Cc2ccc(-n3cccn3)nn2)c2c(F)cccc2c1=O
Activity [1]: 24000 nM

SMILES: O=C(O)c1cn(Cc2ccc(-n3ccc(C(F)(F)F)n3)cc2)c2cccc(F)c2c1=O
Activity [1]: 290 nM

SMILES: O=C(O)c1cn(Cc2ccc(N3CCOC3=O)cc2)c2cccc(F)c2c1=O
Activity [1]: 500 nM
fraction unbound [3]: 0.116
fraction unbound [7]: 0.224

SMILES: Cc1ccnn1-c1ccc(Cn2cc(C(=O)O)c(=O)c3c(F)cccc32)cc1
Activity [1]: 2900 nM

SMILES: O=C(O)c1cn(Cc2ccc(-n3cccn3)nc2)c2c(F)cccc2c1=O
Activity [1]: 864 nM

Now from value to molecule:

Activity [1]: 250 nM
SMILES: O=C(O)c1cn(Cc2ccc(-n3ccc4ccccc43)cc2)c2cccc(F)c2c1=O

Activity [1]: 94 nM
fraction unbound [3]: 0.116
fraction unbound [4]: 0.1
Kp [5]: 0.04
Ratio [6]: 0.05
fraction unbound [7]: 0.116
fraction unbound [8]: 0.1
SMILES: O=C(O)c1cn(Cc2ccc(-n3cccn3)cc2)c2cccc(F)c2c1=O

Activity [1]: 140 nM
fraction unbound [2]: 0.111
SMILES: Cc1cn(-c2ccc(Cn3cc(C(=O)O)c(=O)c4c(F)cccc43)cc2)cn1

Activity [1]: 160 nM
fraction unbound [2]: 0.031
SMILES: O=C(O)c1cn(Cc2ccc(-n3ccc4cnccc43)cc2)c2cccc(F)c2c1=O

Activity [1]: 36 nM
fraction unbound [3]: 0.057
fraction unbound [7]: 0.057
SMILES: Cc1ccn(-c2ccc(Cn3cc(C(=O)O)c(=O)c4c(F)cccc43)cc2)n1

Activity [1]: 150 nM
SMILES: O=C(O)c1cn(Cc2ccc(-n3ccc4ncccc43)cc2)c2cccc(F)c2c1=O

Activity [1]: 620 nM
SMILES: Cc1nn(-c2ccc(Cn3cc(C(=O)O)c(=O)c4c(F)cccc43)cc2)c2ccccc12

Activity [1]: 90 nM
SMILES: O=C(O)c1cn(Cc2ccc(-n3ccc4cccnc43)cc2)c2cccc(F)c2c1=O

Activity [1]: 181 nM
fraction unbound [3]: 0.003
fraction unbound [7]: 0.003
SMILES: O=C(O)c1cn(Cc2ccc(-n3cccc3)cc2)c2cccc(F)c2c1=O

Activity [1]: 920 nM
SMILES: Cc1nccn1-c1ccc(Cn2cc(C(=O)O)c(=O)c3c(F)cccc32)cc1

Activity [1]: 96 nM
Fu [13]: 9%
fraction unbound [4]: 0.039
fraction unbound [2]: 0.084
SMILES: O=C(O)c1cn(Cc2ccc(-n3cnc4ccccc43)cc2)c2cccc(F)c2c1=O

Activity [1]: 39 nM
SMILES: O=C(O)c1cn(Cc2ccc(-n3cnc(-c4ccccc4)c3)cc2)c2cccc(F)c2c1=O

Activity [1]: 228 nM
SMILES: O=C(O)c1cn(Cc2ccc(-n3nnc4ccccc43)cc2)c2cccc(F)c2c1=O

Reference: ChEMBL document CHEMBL1156905, “N-heterocyclic derived M1 positive allosteric modulators” (Bioorg Med Chem Lett, 2010)
